# Assay results: ChEMBL document CHEMBL1806370, “Development of novel naphthalimide derivatives and their evaluation as potential melanoma therapeutics” (Eur J Med Chem, 2011)
# Experiments:
# UACC-903 [1] = assay: Induction of apoptosis in human UACC-903 cells assessed as late apoptotic cells at 5 uM after 24 hrs using annexin-V-PE/7-AAD double staining by flow cytometry; format: functional
# Summary of the method: (§1)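 UACC 903 cells were exposed 24 h at 37 °C to 1, 5 or 25 µM, with DMSO as control. Cells were harvested, washed twice in cold PBS and resuspended at 1×10^6 cells/mL in binding buffer. They were stained with 7-AAD plus PE Annexin V for 20 min at room temperature in the dark and run by flow cytometry within 1 h. Gating: double-negative live, 7-AAD+ dead, Annexin V+/7-AAD− early apoptotic. Three separate experiments.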
# UACC-903 [2] = assay: Induction of apoptosis in human UACC-903 cells assessed as non-viable cells at 1 uM after 24 hrs using annexin-V-PE/7-AAD double staining by flow cytometry; format: functional; summary of the method: as §1
# UACC-903 [3] = assay: Induction of apoptosis in human UACC-903 cells assessed as late apoptotic cells at 25 uM after 24 hrs using annexin-V-PE/7-AAD double staining by flow cytometry; format: functional; summary of the method: as §1
# UACC-903 [4] = assay: Antitumor activity against human UACC-903 cells xenografted in athymic Harlan Sprague-Dawley nude mouse assessed as reduction in tumor growth at 8.5 to 10 mg/kg, ip administered thrice per week for 24 days measured after 21 days; format: functional; conditions: dose mg/kg 8.5-10; route intraperitoneal
# Summary of the method: (§2)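 Female athymic nude mice, 4–6 weeks old, received 5×10^6 UACC 903 cells s.c. in DMEM/10% FBS above both rib cages. After six days they were randomized at 5 mice/group, 2 tumors/mouse. Dosing was i.p. Mon/Wed/Fri, with one arm dosed daily; controls got DMSO vehicle. Tumor dimensions (calipers, mm³) and body weight were recorded three times weekly.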
# Mus musculus [5] = assay: Systemic toxicity in Swiss Webster mouse assessed as mortality at 15 mg/kg, ip administered every day for 28 days; format: organism-based; design: dose 15 mg/kg, route intraperitoneal; conditions: in vivo, 672 h
# Summary of the method: (§3)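 Swiss Webster mice, n = 4 per group, dosed i.p. once daily for 28 days at 5, 7.5, 10 or 15 mg/kg body weight. Body weight recorded twice per week; deaths noted over the dosing period.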
# UACC-903 [6] = assay: Cytotoxicity against human UACC-903 cells after 24 hrs by MTS assay; format: functional, cell-based; conditions: UACC-903, 24 h
# Summary of the method: (§4)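 Cells in DMEM with 10% FBS at 37 °C and 5% CO2 were plated at 5×10^3 per well and grown 24 h. They were then exposed 24 or 72 h to 0.5, 1, 5, 10, 25 and 50 µM, with final DMSO 0.5% and DMSO controls. MTS/PMS was added for 4 h at 37 °C. A492 was read with the medium blank subtracted and expressed as % of control. IC50 was taken from three independent experiments (mean ± S.E.).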
# [7] = Cytotoxicity against human 1205 Lu cells after 24 hrs by MTS assay; format: functional, cell-based; summary of the method: as §4
# UACC-903 [8] = assay: Induction of apoptosis in human UACC-903 cells assessed as early apoptotic cells at 5 uM after 24 hrs using annexin-V-PE/7-AAD double staining by flow cytometry; format: functional; summary of the method: as §1
# [9] = Cytotoxicity against human SK-MEL-37 cells after 24 hrs by MTS assay; format: functional, cell-based; summary of the method: as §4
# SK-MEL-37 (Homo sapiens) [10] = assay: Cytotoxicity against human SK-MEL-37 cells assessed as decrease in cell viability after 72 hrs by MTS assay
# UACC-903 [11] = assay: Induction of apoptosis in human UACC-903 cells assessed as viable cells at 5 uM after 24 hrs using annexin-V-PE/7-AAD double staining by flow cytometry; format: functional; conditions: UACC-903, 24 h, read-out: Activity; summary of the method: as §1
# [12] = Cytotoxicity against human SK-MEL-37 cells after 72 hrs by MTS assay; format: functional, cell-based; summary of the method: as §4
# UACC-903 [13] = assay: Induction of apoptosis in human UACC-903 cells assessed as non-viable cells at 25 uM after 24 hrs using annexin-V-PE/7-AAD double staining by flow cytometry; format: functional; summary of the method: as §1
# UACC-903 [14] = assay: Induction of apoptosis in human UACC-903 cells assessed as early apoptotic cells at 1 uM after 24 hrs using annexin-V-PE/7-AAD double staining by flow cytometry; format: functional; summary of the method: as §1
# UACC-903 [15] = assay: Induction of apoptosis in human UACC-903 cells assessed as viable cells at 25 uM after 24 hrs using annexin-V-PE/7-AAD double staining by flow cytometry; format: functional; conditions: UACC-903, 24 h, read-out: Activity; summary of the method: as §1
# 1205Lu [16] = assay: Cytotoxicity against human 1205 Lu cells assessed as decrease in cell viability after 24 hrs by MTS assay; format: functional, cell-based; summary of the method: as §4
# [17] = Cytotoxicity against human A375-S2 cells after 72 hrs by MTS assay; format: functional, cell-based; conditions: A375-S2, 72 h; summary of the method: as §4
# Mus musculus [18] = assay: Systemic toxicity in Swiss Webster mouse assessed as weight loss at 10 mg/kg, ip administered every day for 28 days; format: organism-based; design: dose 10 mg/kg, route intraperitoneal; conditions: in vivo, 672 h; summary of the method: as §3
# Mus musculus [19] = assay: Systemic toxicity in athymic Harlan Sprague-Dawley nude mouse xenografted with human UACC-903 cells assessed as reduction in body weight at 8.5 to 10 mg/kg, ip administered thrice a week for 24 days; format: organism-based; design: dose 8.5-10 mg/kg, route intraperitoneal; conditions: in vivo, 576 h; summary of the method: as §2
# UACC-903 [20] = assay: Cytotoxicity against human UACC-903 cells assessed as decrease in cell viability after 72 hrs by MTS assay; format: functional, cell-based; summary of the method: as §4
# Mus musculus [21] = assay: Systemic toxicity in Swiss Webster mouse assessed as mortality at 10 mg/kg, ip administered every day for 28 days; format: organism-based; design: dose 10 mg/kg, route intraperitoneal; conditions: in vivo, 672 h; summary of the method: as §3
# 1205Lu [22] = assay: Cytotoxicity against human 1205 Lu cells assessed as decrease in cell viability after 72 hrs by MTS assay; format: functional, cell-based; summary of the method: as §4
# A375-S2 [23] = assay: Cytotoxicity against human A375-S2 cells assessed as decrease in cell viability after 72 hrs by MTS assay; format: functional, cell-based; summary of the method: as §4
# A375-S2 [24] = assay: Cytotoxicity against human A375-S2 cells assessed as decrease in cell viability after 24 hrs by MTS assay; format: functional, cell-based; summary of the method: as §4
# UACC-903 [25] = assay: Cytotoxicity against human UACC-903 cells assessed as decrease in cell viability after 24 hrs by MTS assay; format: functional, cell-based; summary of the method: as §4
# UACC-903 [26] = assay: Induction of apoptosis in human UACC-903 cells assessed as late apoptotic cells at 1 uM after 24 hrs using annexin-V-PE/7-AAD double staining by flow cytometry; format: functional; summary of the method: as §1
# UACC-903 [27] = assay: Cytotoxicity against human UACC-903 cells after 72 hrs by MTS assay; format: functional, cell-based; conditions: UACC-903, 72 h; summary of the method: as §4
# SK-MEL-37 (Homo sapiens) [28] = assay: Cytotoxicity against human SK-MEL-37 cells assessed as decrease in cell viability after 24 hrs by MTS assay
# UACC-903 [29] = assay: Induction of apoptosis in human UACC-903 cells assessed as increase in apoptotic cells after 24 hrs using annexin-V-PE/7-AAD double staining by flow cytometry; format: functional, cell-based; summary of the method: as §1
# UACC-903 [30] = assay: Induction of apoptosis in human UACC-903 cells assessed as non-viable cells at 5 uM after 24 hrs using annexin-V-PE/7-AAD double staining by flow cytometry; format: functional; summary of the method: as §1
# [31] = Cytotoxicity against human A375-S2 cells after 24 hrs by MTS assay; format: functional, cell-based; conditions: A375-S2, 24 h; summary of the method: as §4
# UACC-903 [32] = assay: Induction of apoptosis in human UACC-903 cells assessed as early apoptotic cells at 25 uM after 24 hrs using annexin-V-PE/7-AAD double staining by flow cytometry; format: functional; summary of the method: as §1
# UACC-903 [33] = assay: Induction of apoptosis in human UACC-903 cells assessed as viable cells at 1 uM after 24 hrs using annexin-V-PE/7-AAD double staining by flow cytometry; format: functional; conditions: UACC-903, 24 h, read-out: Activity; summary of the method: as §1
# [34] = Cytotoxicity against human 1205 Lu cells after 72 hrs by MTS assay; format: functional, cell-based; summary of the method: as §4
structure (smiles),measurement,setting,value
O=C1c2cccc3cccc(c23)C(=O)N1CCCCN=C=S,Activity,UACC-903 [1],16%
same,Activity,UACC-903 [2],6.42%
same,Activity,UACC-903 [3],19.3%
same,growth inhibition (GI),UACC-903 [4],30%
same,Activity,Mus musculus [5],Toxic
same,IC50,UACC-903 [6],10.7 µM
same,IC50,[7],4.88 µM
same,Activity,UACC-903 [8],34.9%
same,IC50,[9],3.89 µM
same,Activity,SK-MEL-37 (Homo sapiens) [10],Dose-dependent effect
same,viability at 5 µM,UACC-903 [11],39.4%
same,IC50,[12],2.12 µM
same,Activity,UACC-903 [13],6.43%
same,Activity,UACC-903 [14],21.1%
same,viability at 25 µM,UACC-903 [15],22.5%
same,Activity,1205Lu [16],Dose-dependent effect
same,IC50,[17],3.47 µM
same,Activity,Mus musculus [18],Non-toxic
same,Activity,Mus musculus [19],Non-toxic
same,Activity,UACC-903 [20],Dose-dependent effect
same,Activity,Mus musculus [21],Non-toxic
same,Activity,1205Lu [22],Dose-dependent effect
same,Activity,A375-S2 [23],Dose-dependent effect
same,Activity,A375-S2 [24],Dose-dependent effect
same,Activity,UACC-903 [25],Dose-dependent effect
same,Activity,UACC-903 [26],9.79%
same,IC50,UACC-903 [27],5.17 µM
same,Activity,SK-MEL-37 (Homo sapiens) [28],Dose-dependent effect
same,Activity,UACC-903 [29],Dose-dependent effect
same,Activity,UACC-903 [30],9.69%
same,IC50,[31],6.89 µM
same,Activity,UACC-903 [32],51.7%
same,viability at 1 µM,UACC-903 [33],62.7%
same,IC50,[34],3.03 µM
